From ChEMBL document CHEMBL4229468, “Novel cinnamaldehyde-based aspirin derivatives for the treatment of colorectal cancer” (Bioorg Med Chem Lett, 2018)

Columns and labels:
[1] = system: HCT-8; experiment: Antiproliferative activity against human HCT8 cells after 72 hrs by MTT assay; format: functional, cell-based; conditions: HCT-8, 72 h
Outline: (§1)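 MTT proliferation assay (details in supplement); positive control 5-FU; mixture comparator ASA + CA physical mixture at 1:1 mole ratio; IC50 = concentration inhibiting 50% of proliferation; mean ± SD from three independent experiments.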

[2] = system: DLD-1; experiment: Antiproliferative activity against human DLD1 cells after 72 hrs by MTT assay; format: functional, cell-based; conditions: DLD-1, 72 h
Outline: (§2)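 MTT proliferation assay on colorectal cancer (DLD-1) or non-tumorigenic colon (CCD841) cells. IC50 is the drug concentration inhibiting 50% of cell proliferation, given as the mean ± SD of three independent experiments.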

[3] = system: CCD-841CoN; experiment: Antiproliferative activity against human CCD-841-CoN cells after 72 hrs by MTT assay; format: cell-based; outline: as §2
[4] = system: HCT-8; experiment: Induction of reactive oxygen species formation in human HCT8 cells at 12 uM after 24 hrs by DCFH-DA dye-based flow cytometric method (reference value: 3.67%); format: functional
Outline: (§3)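 Cells treated 24 h with 0, 3, 6 or 12 μM, stained with fluorogenic 2',7'-dichlorofluorescin diacetate; ROS level read by flow cytometry.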

[5] = system: HCT-8; experiment: Induction of apoptosis in human HCT8 cells assessed as upregulation of cleaved PARP levels after 24 hrs by Western blot method; format: functional, cell-based
Outline: (§4)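 Cells treated 24 h with 0, 3, 6, 12 μM or control (0.1% DMSO); whole-cell lysates immunoblotted for cleaved caspase 3 and PARP.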

[6] = system: HCT-8; experiment: Induction of apoptosis in human HCT8 cells assessed as late apoptotic cells at 3 uM after 24 hrs by annexin V-FITC/propidium iodide staining-based flow cytometric method (reference value: 2.40%)
[7] = Selectivity index, ratio of IC50 for human CCD-841-CoN cells to IC50 for human HCT8 cells; format: toxicity; conditions: CCD-841-CoN cells versus HCT8 cells, read-out: Ratio IC50
[8] = system: HCT-8; experiment: Induction of apoptosis in human HCT8 cells assessed as late apoptotic cells at 12 uM after 24 hrs by annexin V-FITC/propidium iodide staining-based flow cytometric method (reference value: 2.40%)
[9] = system: HCT-8; experiment: Induction of reactive oxygen species formation in human HCT8 cells at 3 uM after 24 hrs by DCFH-DA dye-based flow cytometric method (reference value: 3.67%); format: functional; outline: as §3
[10] = system: HCT-8; experiment: Cell cycle arrest in human HCT8 cells assessed as accumulation at G2 phase at 6 uM after 24 hrs by propidium iodide staining-based flow cytometric method (reference value: 23.77%); format: functional
[11] = system: HCT-8; experiment: Potency index, ratio of 5-FU IC50 to test compound IC50 for human HCT8 cells; format: functional
[12] = system: HCT-8; experiment: Cell cycle arrest in human HCT8 cells assessed as accumulation at S phase at 12 uM after 24 hrs by propidium iodide staining-based flow cytometric method (reference value: 36.19%); format: functional
[13] = system: HCT-8; experiment: Cell cycle arrest in human HCT8 cells assessed as accumulation at G2 phase at 12 uM after 24 hrs by propidium iodide staining-based flow cytometric method (reference value: 23.77%); format: functional
[14] = system: HCT-8; experiment: Induction of apoptosis in human HCT8 cells assessed as early apoptotic cells at 3 uM after 24 hrs by annexin V-FITC/propidium iodide staining-based flow cytometric method (reference value: 0.25%); format: functional
[15] = system: HCT-8; experiment: Cell cycle arrest in human HCT8 cells assessed as accumulation at S phase at 6 uM after 24 hrs by propidium iodide staining-based flow cytometric method (reference value: 36.19%); format: functional
[16] = system: HCT-8; experiment: Induction of apoptosis in human HCT8 cells after 24 hrs by annexin V-FITC/propidium iodide staining-based flow cytometric method; format: functional, cell-based
[17] = system: HCT-8; experiment: Induction of apoptosis in human HCT8 cells assessed as early apoptotic cells at 6 uM after 24 hrs in presence of ROS scavenger NAC by annexin V-FITC/propidium iodide staining-based flow cytometric method (reference value: 0.25%); format: functional
[18] = system: HCT-8; experiment: Cell cycle arrest in human HCT8 cells assessed as accumulation at G1 phase after 24 hrs by propidium iodide staining-based flow cytometric method; format: functional
[19] = system: Mus musculus; experiment: Toxicity in BALB/c nude mouse xenografted with human HCT8 cells assessed as change in body weight at 60 mg/kg, ip administered daily for 32 days; format: organism-based; conditions: in vivo, 768 h
Outline: (§5)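 HCT-8 cells inoculated subcutaneously; after solid tumours established, mice randomized to daily intraperitoneal dosing at 60 mg/kg or vehicle Tween 80/PBS (5:95) for 32 consecutive days; tumour volume, tumour weight and body weight recorded; n = 6 per group; mean ± SD; P vs vehicle.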

[20] = system: HCT-8; experiment: Cell cycle arrest in human HCT8 cells assessed as accumulation at S phase at 3 uM after 24 hrs by propidium iodide staining-based flow cytometric method (reference value: 36.19%); format: functional
[21] = system: HCT-8; experiment: Cell cycle arrest in human HCT8 cells assessed as accumulation at G1 phase at 12 uM after 24 hrs by propidium iodide staining-based flow cytometric method (reference value: 40.05%); format: functional
[22] = system: HCT-8; experiment: Induction of apoptosis in human HCT8 cells assessed as early apoptotic cells at 12 uM after 24 hrs by annexin V-FITC/propidium iodide staining-based flow cytometric method (reference value: 0.25%); format: functional
[23] = system: HCT-8; experiment: Cell cycle arrest in human HCT8 cells assessed as accumulation at G1 phase at 6 uM after 24 hrs by propidium iodide staining-based flow cytometric method (reference value: 40.05%); format: functional
[24] = system: HCT-8; experiment: Induction of reactive oxygen species formation in human HCT8 cells at 6 uM after 24 hrs by DCFH-DA dye-based flow cytometric method (reference value: 3.67%); format: functional; outline: as §3
[25] = system: HCT-8; experiment: Antitumor activity against human HCT8 cells xenografted in BALB/c nude mouse assessed as tumor weight at 60 mg/kg, ip administered daily for 32 days measured every 4 days during compound dosing relative to control; format: functional; outline: as §5
[26] = system: HCT-8; experiment: Cell cycle arrest in human HCT8 cells assessed as accumulation at G2 phase at 3 uM after 24 hrs by propidium iodide staining-based flow cytometric method (reference value: 23.77%); format: functional
[27] = system: HCT-8; experiment: Induction of apoptosis in human HCT8 cells assessed as upregulation of cleaved caspase-3 levels after 24 hrs by Western blot method; format: functional, cell-based; outline: as §4
[28] = Selectivity index, ratio of IC50 for human CCD-841-CoN cells to IC50 for human DLD1 cells; format: toxicity; conditions: CCD-841-CoN cells versus DLD1 cells, read-out: Ratio IC50
Outline: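 MTT IC50 in DLD-1 and non-tumorigenic CCD841 colon cells; IC50 = concentration inhibiting 50% proliferation; mean ± SD, three independent experiments.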

[29] = system: HCT-8; experiment: Induction of apoptosis in human HCT8 cells assessed as late apoptotic cells at 6 uM after 24 hrs in presence of ROS scavenger NAC by annexin V-FITC/propidium iodide staining-based flow cytometric method (reference value: 5.42%); format: functional
[30] = system: HCT-8; experiment: Induction of apoptosis in human HCT8 cells assessed as late apoptotic cells at 6 uM after 24 hrs by annexin V-FITC/propidium iodide staining-based flow cytometric method (reference value: 2.40%)
[31] = system: HCT-8; experiment: Induction of apoptosis in human HCT8 cells assessed as early apoptotic cells at 6 uM after 24 hrs by annexin V-FITC/propidium iodide staining-based flow cytometric method (reference value: 0.25%); format: functional
[32] = system: HCT-8; experiment: Cell cycle arrest in human HCT8 cells assessed as accumulation at G1 phase at 3 uM after 24 hrs by propidium iodide staining-based flow cytometric method (reference value: 40.05%); format: functional
[33] = system: HCT-8; experiment: Antiproliferative activity against human HCT8 cells after 72 hrs in presence of cinnamaldehyde by MTT assay; format: functional, cell-based; conditions: HCT-8, 72 h; outline: as §1
[34] = system: HCT-8; experiment: Antiproliferative activity against human HCT8 cells after 72 hrs in presence of aspirin by MTT assay; format: functional, cell-based; conditions: HCT-8, 72 h
Outline: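 MTT proliferation assay in HCT-8 colorectal cancer cells, run on a physical mixture with aspirin at a 1:1 mole ratio. IC50 is the concentration inhibiting 50% of cell proliferation, given as the mean ± SD of three independent experiments.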

SMILES: CC(=O)Oc1ccccc1C(=O)Oc1ccc(Br)cc1/C=C/C=O
- IC50 [1]: 5.6 µM

SMILES: COc1ccc(OC(=O)c2ccccc2OC(C)=O)c(/C=C/C=O)c1
- IC50 [1]: 9.3 µM

SMILES: CC(=O)Oc1ccccc1C(=O)Oc1ccccc1/C=C/C=O
- IC50 [1]: 20.3 µM

SMILES: CC(=O)Oc1ccccc1C(=O)Oc1ccc(C)cc1/C=C/C=O
- IC50 [1]: 8.5 µM

SMILES: O=c1[nH]cc(F)c(=O)[nH]1 [FLUOROURACIL]
- IC50 [2]: 33 µM
- IC50 [3]: 35.7 µM
- IC50 [1]: 28.9 µM

SMILES: CC(=O)Oc1ccccc1C(=O)Oc1ccc(Cl)cc1/C=C/C=O
- IC50 [1]: 4.3 µM

SMILES: CC(=O)Oc1ccccc1C(=O)Oc1ccc(F)cc1/C=C/C=O
- Activity [4]: 47.83%
- Activity [5]: Dose-dependent effect
- Activity [6]: 5.42%
- selectivity ratio [7]: 11
- Activity [8]: 27.71%
- Activity [9]: 18.67%
- Activity [10]: 12.63%
- Ratio IC50 [11]: 11
- IC50 [2]: 4.3 µM
- Activity [12]: 36.15%
- Activity [13]: 12.23%
- Activity [14]: 8.69%
- Activity [15]: 38.71%
- Activity [16]: Dose-dependent effect
- Activity [17]: 7.4%
- Activity [18]: Dose-dependent effect
- Activity [19]: Non-Toxic
- IC50 [3]: 30.7 µM
- Activity [20]: 35.89%
- Activity [21]: 51.62%
- Activity [22]: 15.84%
- Activity [23]: 48.66%
- Activity [24]: 25.07%
- Activity [25]: 47%
- Activity [26]: 20.94%
- Activity [27]: Dose-dependent effect
- selectivity ratio [28]: 7
- Activity [29]: 5.58%
- IC50 [1]: 2.6 µM
- Activity [30]: 17.03%
- Activity [31]: 15.56%
- Activity [32]: 43.17%

SMILES: COC(=O)c1ccccc1OC(C)=O
- IC50 [1]: > 100 µM

SMILES: COc1cccc(/C=C/C=O)c1OC(=O)c1ccccc1OC(C)=O
- IC50 [1]: 17.6 µM

SMILES: CC(=O)Oc1ccc(F)cc1/C=C/C=O
- IC50 [1]: 10.5 µM

SMILES: CC(=O)Oc1ccccc1C(=O)O [ASPIRIN]
- IC50 [33]: 15.6 µM
- IC50 [1]: > 100 µM

SMILES: COc1ccc(/C=C/C=O)c(OC(=O)c2ccccc2OC(C)=O)c1
- IC50 [1]: 15.8 µM

SMILES: O=C/C=C/c1ccccc1 [CINNAMALDEHYDE]
- IC50 [34]: 15.6 µM
- IC50 [1]: 29.4 µM
